We go through 8 molecules from ChEMBL document CHEMBL1153737, “Synthesis and antiprotozoal activity of 4-arylcoumarins” (Eur J Med Chem, 2010).

pIC50: −log10 of the molar value.

Data set [1] concerns Leishmania donovani. The data set can be described thus: Antileishmanial activity against Leishmania donovani MHOM/IN/80/DD8 promastigotes assessed as parasite viability after 48 hrs by Alamar blue assay. The format is functional, organism-based. Conditions: MHOM/IN/80/DD8, 48 h. Summed up: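 Late log-phase promastigotes in complete RPMI (10% FCS, L-glutamine/penicillin–streptomycin) with 10% Alamar Blue and a range of compound concentrations, final DMSO <0.5%. Incubated 48 h at 27 °C. Viability read as Alamar Blue reduction by absorbance at 570 and 630 nm.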
(The colour change of resazurin is a common sign of viable cells or microbes.)

For a further data set, the system named is Plasmodium falciparum. The data set can be described thus: Antiplasmodial activity against multidrug-resistant Plasmodium falciparum W2 infected human erythrocytes after 48 hrs by flow cytometry. The format is functional, organism-based. Conditions: W2, 48 h.
In a further data set the test system is THP-1. As to the kind of experiment: Cytotoxicity against human THP1 cells assessed as cell viability after 72 hrs by Alamar blue assay. The format is cell-based. Conditions: THP-1, 72 h.
Data set [2] relates to Leishmania donovani. The data set can be described thus: Antileishmanial activity against Leishmania donovani MHOM/IN/80/DD8 amastigotes infected in human THP1 cells assessed as decrease of infected macrophages after 72 hrs by Giemsa staining. Type of data set: functional, organism-based. To be noted: MHOM/IN/80/DD8, THP-1, 72 h. Summed up: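 THP1 monocytes (10⁵ cells/ml) differentiated to adherent macrophages with phorbol myristate acetate in complete RPMI, 48 h at 37 °C, 6% CO₂. Infected with stationary-phase promastigotes at cell:parasite ratio 1/10 for 24 h, then washed four times. Compound dilutions added in duplicate chambers for 72 h at 37 °C. Cells methanol-fixed and Giemsa-stained. Amphotericin B and DMSO controls included.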

The nature of data set [3]: Selectivity index, ratio of IC50 for human THP1 cells to IC50 for Leishmania donovani MHOM/IN/80/DD8 amastigotes. The format is toxicity, cell-based, THP-1. To be noted: read-out: Ratio IC50. Summed up:
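SI Ama computed as IC50 on THP1 cells divided by IC50 on intracellular L. donovani amastigotes, with amastigote IC50 taken from three independent experiments.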

The nature of data set [4]: Selectivity index, ratio of IC50 for human THP1 cells to IC50 for Plasmodium falciparum W2. To be noted: read-out: Ratio IC50. Type of data set: toxicity, cell-based, THP-1.

What is called pIC50 is −log10 of the IC50, conventionally taken in molar units. On to `COc1cc2oc(=O)cc(-c3ccc(O)cc3)c2cc1OC`, for which the negative logarithm of the IC50 (pIC50) with Leishmania donovani [1], with Plasmodium falciparum, with THP-1 and in the data set on Leishmania donovani [2] was below 4.17 each time.
With `COc1ccc(-c2cc(=O)oc3cc(OC)c(OC)cc23)cc1OC`, the selectivity ratio in data set [3] was above 265. For the same molecule, the pIC50 with Leishmania donovani [1] was below 3.53; in the data set with Plasmodium falciparum, below 3.93; with THP-1 it was below 3.53; in the data set with Leishmania donovani [2], 5.96.
Consider `COc1ccc(-c2cc(=O)oc3ccccc23)cc1OC`, for which the figures for the selectivity ratio in data set [3] and in data set [4] were above 6.7 and above 14.7, respectively. Also, the pIC50 in the data set with Leishmania donovani [1] was below 3.75; with Plasmodium falciparum it was 4.92; with THP-1, below 3.75; in the data set with Leishmania donovani [2], 4.58.
On to `COc1ccc2c(-c3ccc(OC)c(OC)c3)cc(=O)oc2c1`, for which the pIC50 was 4.59 in the data set with Leishmania donovani [1], 4.19 in the data set on Plasmodium falciparum, 4.19 with THP-1 and below 4.60 with Leishmania donovani [2]. In data set [4], the selectivity ratio came out at 1.
`COc1ccc2oc(=O)cc(-c3ccc(OC)c(OC)c3)c2c1`: the selectivity ratio in data set [3] is above 29.6. Besides, the negative logarithm of the IC50 (pIC50) with Leishmania donovani [1] was below 3.80; with Plasmodium falciparum, below 3.80; in the data set on THP-1, below 3.80; with Leishmania donovani [2], 5.27.
`COc1ccc(-c2cc(=O)oc3cc(OC)c(OC)c(OC)c23)cc1OC`: the selectivity ratio in data set [3] turned out to be 18.1; in data set [4] it was 3. Besides, the pIC50 with Leishmania donovani [1] was below 4.11; in the data set on Plasmodium falciparum, 4.59; in the data set with THP-1, 4.11; in the data set with Leishmania donovani [2] it was 5.37.
For `COc1cc(-c2cc(=O)oc3cc(OC)c(OC)cc23)ccc1O`, the figures for the selectivity ratio in data set [3] and in data set [4] were above 4.5 and above 6.1, respectively. Further, the pIC50 with Leishmania donovani [1] was 4.03; in the data set with Plasmodium falciparum it was 4.65; in the data set on THP-1 it was below 3.86; with Leishmania donovani [2] it was 4.52.
Regarding `C[C@@H]1[C@H](O)[C@@H](C)/C=C/C=C/C=C/C=C/C=C/C=C/C=C/[C@H](O[C@@H]2O[C@H](C)[C@@H](O)[C@H](N)[C@@H]2O)C[C@@H]2O[C@](O)(C[C@@H](O)C[C@@H](O)[C@H](O)CC[C@@H](O)C[C@@H](O)CC(=O)O[C@H]1C)C[C@H](O)[C@H]2C(=O)O` [AMPHOTERICIN B], the selectivity ratio in data set [3] is 140. The pIC50 is 4.85 with THP-1 and 7.00 in the data set on Leishmania donovani [2].
